Source: PubChem (several laboratories)
An excerpt weighted towards active compounds, which were near 4.1% of everything screened.
MEKK2 WT-MEK5: raises or lowers MEK5 binding to wildtype human MEKK2 PB1 domain | hit rate 1.1% among 290,000 | bead flow cytometry, Alexa488-MEK5 binding to MEKK2 WT; actives lie on both sides | binding response (% of control), % at 10 µM | Q9Y2U5; in the data active = binding response below about 67% or above about 130%
T cruzi inh: T. cruzi replication inhibition | hit rate 1.4% among 300,000 | AID 1885 | T. cruzi beta-gal in NIH3T3, luminescence, 90 h | inhibition, % (concentration not given with the values);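 active = mean inhibition across valid replicates above about 55%, limit read from the data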;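 note: signal also drops with host cell toxicity which is not excluded here; 0% = plate median of DMSO wells and 100% = zero luminescence signal; higher percent means less beta-gal luminescence so fewer parasites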
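Material: NIH/3T3 host cells with β-galactosidase reporter T. cruzi; Input: 5,000 host fibroblasts per well; Medium: DMEM, 2% fetal bovine serum; Compound: 50 nL DMSO compound solution per well; Schedule: 3 h host attachment, then at least 90 h co-culture; Detection: luminescent β-galactosidase signal after 60 min lysis.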
MEKK2mut PB1 HTS: signal of MEK5 binding to mutant human MEKK2 PB1 domain | bead flow cytometry, Alexa488-MEK5 binding to MEKK2 mutant | percent response, % at 10 µM | hit rate 0.35% among 290,000 | AID 1530; in the data active = percent response above about 24%, passing the limit was not always enough
MEKK3 PB1 HTS: modulators (inhibitors or enhancers) of MEK5 binding to human MEKK3 PB1 domain | Q99759 | bead-based flow cytometry, Alexa488-MEK5 binding to MEKK3; actives lie on both sides; 0 = blocked by unlabeled MEK5, 100 = vehicle | binding response (% of control), % at 10 µM | hit rate 1.4% among 290,000;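 active = binding response more than 3 SD above or below the average of its plate-row segment, actives on both sides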;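 note: Alexa488 bead fluorescence after subtracting the streptavidin-only scavenger bead signal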
Target sequence (Q99759 whole entry, looked up, the tested form may be a part): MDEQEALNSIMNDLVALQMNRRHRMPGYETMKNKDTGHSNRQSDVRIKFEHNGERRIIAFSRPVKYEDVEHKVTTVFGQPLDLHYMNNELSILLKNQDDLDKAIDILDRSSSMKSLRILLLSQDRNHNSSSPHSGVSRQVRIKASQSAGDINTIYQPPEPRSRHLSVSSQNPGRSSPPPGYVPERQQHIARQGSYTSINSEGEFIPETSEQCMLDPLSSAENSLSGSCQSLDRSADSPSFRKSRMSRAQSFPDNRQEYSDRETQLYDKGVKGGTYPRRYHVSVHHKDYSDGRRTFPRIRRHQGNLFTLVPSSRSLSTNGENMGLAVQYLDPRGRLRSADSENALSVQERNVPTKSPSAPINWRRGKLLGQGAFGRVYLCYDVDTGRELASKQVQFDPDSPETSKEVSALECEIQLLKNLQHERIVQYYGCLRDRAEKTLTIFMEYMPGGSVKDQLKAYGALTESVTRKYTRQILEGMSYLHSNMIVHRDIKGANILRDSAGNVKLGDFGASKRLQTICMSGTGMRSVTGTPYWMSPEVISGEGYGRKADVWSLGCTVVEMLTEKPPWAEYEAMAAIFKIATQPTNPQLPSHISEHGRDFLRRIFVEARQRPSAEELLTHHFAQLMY
DNA FID counter-1: fluorescent intercalator displacement, NS3 helicase counter-screen; hit rate 0.17% among 290,000; AID 1845; DNA fluorescent intercalator displacement, fluorescence; inhibition, % at 7.9 µM;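 note: 0% = vehicle and 100% = reference compound; higher means more ethidium bromide displaced from hairpin DNA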
NS3 helicase inh: blocks Hepatitis C virus NS3 helicase unwinding; NS3 helicase DNA unwinding, Cy5 molecular beacon fluorescence; inhibition, % at 10.9 µM; hit rate 0.56% among 290,000;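 active = inhibition above the mean of all tested compounds plus 3 SD, set per campaign, cut at about 35% in these data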;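 note: 0% = DMSO wells and 100% = thioflavine S control wells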
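assay system = NS3 helicase fragment of HCV | buffer or medium = MOPS pH 6.5, MgCl2, DTT, Tween20, BSA | timing = 60 min unwinding reaction at 25 °C after ATP addition | signal = Cy5 beacon fluorescence read at start and 1 h | read-out basis = % inhibition of unwinding | control set = low DMSO, high thioflavine S at 110 µM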
NS3 hel confirm: confirmation of Hepatitis C virus NS3 helicase inhibitors | shares compounds with NS3 helicase inh | NS3 helicase DNA unwinding, Cy5 molecular beacon fluorescence | inhibition, % at 10.9 µM | hit rate 31% among 1,600;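 active = inhibition above the mean of all tested compounds plus 3 SD, cutoff set per campaign, cut at about 36% in these data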
DNA FID counter-2: counter-screen for HCV NS3 helicase inhibitors: DNA intercalator displacement; hit rate 4% among 1,600; inhibition, % at 7.9 µM; DNA fluorescent intercalator displacement, fluorescence; shares compounds with NS3 helicase inh;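 note: 0% = vehicle and 100% = reference compound; higher means more displacement of ethidium bromide from the DNA hairpin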
FID counter DR: DNA intercalator displacement in dose response. 120 tested, under 10 active. IC50, µM. fluorescent intercalator displacement from DNA, fluorescence. shares compounds with NS3 helicase inh. AID 2172; call rule not given here
* marks the source's active call; other numbers are inactive results; . = not tested or not shown. Cut-off read from the data, not from the text of the source, unless noted: active = inhibition above about 37%; inactive = the rest.

SMILES	MEKK2 WT-MEK5	T cruzi inh	MEKK2mut PB1 HTS	MEKK3 PB1 HTS	DNA FID counter-1	NS3 helicase inh	NS3 hel confirm	DNA FID counter-2	others
CCc1nnc(NS(=O)(=O)c2ccc(NC(=S)NC(=O)c3ccccc3)cc2)s1	88	5	-2	100	-17	45*	66*	-3
Cc1cc(C)c[n+](-c2[nH]c(=O)sc2/C=N/N=C(\[O-])c2cccnc2)c1	97	-30	-6	95	-2	36*	-11	2
CCOc1ccccc1NC(=O)C(=O)CC(=O)c1ccc(OC)cc1	95	2	-3	98	-14	37*	-33	-1
CO/N=C/c1ccc(N2CCN(C(=O)c3ccc(F)cc3)CC2)c([N+](=O)[O-])c1	102	-17	-1	100	-2	40*	-16	-32
Cc1cc(O)c(C=O)c2c1C(=O)Oc1c(CO)c(O)c3c(c1O2)C(O)OC3=O (stereo not drawn)	76	.	1	97	17	47*	62*	86*
COc1cccc(N2CC(C(=O)Nc3c(C(N)=O)oc4ccccc34)CC2=O)c1 (stereo not drawn)	.	5	.	.	.	.	.	.
CCC1C(=O)N=C(SCC(=O)Nc2ccccc2)NC1=O (stereo not drawn)	104	-3	3	110	3	-1	.	.
c1ccc(-c2nc3ccccc3[nH]2)cc1	108	-13	8	103	0	-2	.	.
CC1(C)CCC23CC[C@]4(C)C(OC2=O)(C3C1)[C@H]1O[C@H]1C1[C@@]2(C)CC[C@@H](O)C(C)(C)C2CC[C@]14C (stereo partly drawn)	97	.	2	101	.	.	.	.
O=C1CSC(=S)N1N1C(=O)c2cccc([N+](=O)[O-])c2C1=O	96	-7	-3	99	-1	9	.	.
Cc1cc(OCc2nn[nH]n2)c2c(C)c(Cc3ccccc3)c(=O)oc2c1	102	7	4	102	-23	69*	62*	-13
Nc1nc(-c2ccc(-n3nncc3-c3ccco3)cc2)cs1	97	4	-5	99	-9	-6	.	.
CC(CC(=O)NC1CCCCC1)S(=O)(=O)c1ccc2c(c1)NC(=O)CO2 (stereo not drawn)	100	-10	5	101	-28	38*	-20	-2
CC(=O)C1=C(C)NC(SCc2cccc3ccccc23)=C(C#N)C1c1ccco1 (stereo not drawn)	109	9	6	98	-12	38*	-4	-3
O=C(NNc1nc2ccccc2s1)c1ccccc1F	106	-7	7	108	-12	51*	-6	11
CN1CCN(S(=O)(=O)c2ccc(NC(=O)Nc3cccc(Cl)c3)cc2)CC1	122	-11	11	99	16	-65	.	.
O=C1S/C(=C\C=C\c2ccco2)C(=O)N1c1ccc(O)cc1	100	11	-6	96	24	129*	-2	11
CC(C)OC(=O)/C(=C/c1ccco1)c1ccccc1	97	-16	-5	98	-15	61*	-19	-9
CC(=O)NC(c1ccc(Cl)cc1Cl)c1ccc2cccnc2c1O (stereo not drawn)	107	62*	2	104	-26	36*	13	-16
CCOc1ccc(/C(O)=C2/C(=O)C(=O)N(c3nc(C)c(C)s3)C2c2ccco2)cc1 (stereo not drawn)	106	-12	6	106	5	51*	55*	19	FID counter DR=>79
Cc1cc(C)cc(NC(=O)C2CCN(S(=O)(=O)c3ccc4c(c3)NC(=O)C(C)S4)CC2)c1 (stereo not drawn)	91	31	-7	96	-37	43*	4	-12
CC(C)CNC(=O)COC(=O)c1c2c(nc3ccccc13)/C(=C/c1cccs1)CC2	84	46	-3	93	-15	74*	-8	-9
CC(=O)Nc1ccc(S(=O)(=O)NNC(=O)COc2ccc(Cl)cc2Cl)cc1	108	-8	17	116	-4	37*	11	4
COc1cccc(N(C(=O)Cn2nnc(-c3ccc(C)cc3)n2)C(C(=O)NC(C)(C)C)c2c[nH]c3ccccc23)c1 (stereo not drawn)	99	35	-4	100	-22	-10	.	.
CCCCNC(=O)[C@H]1C[C@H]1[C@@H](O)[C@H](CO)NC(=O)[C@H](CC(C)C)NC(=O)OC(C)(C)C	106	-14	0	100	-26	36*	5	-36
SMILES	MEKK2 WT-MEK5	T cruzi inh	MEKK2mut PB1 HTS	MEKK3 PB1 HTS	DNA FID counter-1	NS3 helicase inh	NS3 hel confirm	DNA FID counter-2	others
Cc1c(Br)c(O)c(Br)c(O)c1/C=N/n1c(-c2ccccc2)n[nH]c1=S	99	42	4	102	-8	36*	70*	-4
CC(=O)c1ccc(NC(=O)/C(=C\c2cccs2)NC(=O)c2ccco2)cc1	101	36	-4	106	-1	4	.	.
COc1ccc(-n2cccc2/C=C2\C(=N)N3N=C(c4ccco4)SC3=NC2=O)cc1	89	-4	-3	88	-22	42*	71*	-14	FID counter DR=>79
CCOc1ccc(C2C(C(=O)c3ccc(C)o3)=C(O)C(=O)N2c2cc(C)on2)cc1OC (stereo not drawn)	103	-18	8	101	-37	18	.	.
CCOc1ccc(N2CC(C(=O)NCCc3ccc(S(N)(=O)=O)cc3)CC2=O)cc1 (stereo not drawn)	101	-4	2	104	-27	3	.	.
O=C1N[C@@H](Cc2ccccc2)C(=O)N2[C@@H]3N(S(=O)(=O)c4ccccc4)c4ccccc4[C@]3(Br)C[C@@H]12	104	11	5	111	.	.	.	.
O=c1c(Oc2ccccc2)coc2cc(O)cc(O)c12	104	-16	2	101	.	.	.	.
COc1ccc(N2CCc3c(C)nc4c(OC)cccc4c32)cc1	106	20	-3	103	4	-6	.	.
C/C(=N\NC(=O)c1cc(-c2ccc(C)s2)[nH]n1)c1ccco1	101	-30	1	98	-4	9	.	.
CCOC(=O)c1c(-c2ccc(OC)cc2)csc1/N=C/C1=C(O)CCCC1=O	98	3	-1	103	-19	22	.	.
CCCCCN(C(=O)CCC(=O)OCC(=O)c1ccc(C(C)CC)cc1)c1c(N)n(CCCC)c(=O)[nH]c1=O (stereo not drawn)	.	11	.	.	.	.	.	.
O=C(Cn1cnc2cc([N+](=O)[O-])ccc2c1=O)NCCc1ccc(F)cc1	102	44	-2	101	5	-4	.	.
